SMILES strings stand for the structures. Converted amounts (≈) assume the structure as drawn.

The values that follow come from ChEMBL document CHEMBL4024765 (J Med Chem, 2017).

Data set [1] concerns Plasmodium falciparum. Put plainly: Resistance index, ratio of IC50 for chloroquine-resistant synchronized trophozoite stage of Plasmodium falciparum Dd2 to IC50 for chloroquine-sensitive synchronized trophozoite stage of Plasmodium falciparum NF54. The class given is functional.
The nature of data set [2]: Kinetic solubility of compound in simulating fasting state biorelevant media at pH 6.5 after 2 hrs by shake flask method. Type of data set: physicochemical. As to conditions: fasted-state simulating biorelevant medium, read-out: Kinetic_solubility.
Data set [3] in a line: n-Octanol-buffer distribution coefficient, log D of the compound at pH 5 incubated for 4 hrs by UV-vis based shake flask method. Type of data set: physicochemical.
Data set [4] in a line: n-Octanol-buffer distribution coefficient, log D of the compound at pH 7.4 […] by HPLC based shake flask method. Type of data set: physicochemical.
Data set [5] deals with Plasmodium falciparum. The experiment in a line: Antiplasmodial activity against chloroquine-sensitive synchronized trophozoite stage of Plasmodium falciparum NF54 after 48 hrs by NBT dye based LDH assay. Type of data set: functional. As to conditions: NF54, 48 h.
Data set [6] concerns Plasmodium falciparum. Put plainly: Antiplasmodial activity against chloroquine-resistant synchronized trophozoite stage of Plasmodium falciparum Dd2 after 48 hrs by NBT dye based LDH assay. Type of data set: functional. As to conditions: Dd2, 48 h.
The subject of data set [7] is Plasmodium falciparum. The experiment in a line: Antiplasmodial activity against chloroquine-resistant synchronized trophozoite stage of Plasmodium falciparum 7G8 after 48 hrs by NBT dye based LDH assay. As to conditions: 7G8, 48 h. The class given is functional.
The subject of a further data set is CHO. Put plainly: Cytotoxicity against CHO cells by MTT assay. The class given is cell-based. As to conditions: Cricetulus griseus. In a few lines:
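MTT assay on CHO cells. DMSO stock diluted in complete medium; 10-fold serial dilutions, 6 concentrations from 100 to 0.001 μg/mL; emetine reference; triplicate on each occasion. IC50 from non-linear fit of full dose-response curves.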
A general note: Tetrazolium dyes change colour on reduction, which living cells bring about.

Data set [8] has as its system Plasmodium falciparum. Put plainly: Resistance index, ratio of IC50 for chloroquine-resistant synchronized trophozoite stage of Plasmodium falciparum 7G8 to IC50 for chloroquine-sensitive synchronized trophozoite stage of Plasmodium falciparum NF54. Type of data set: functional.
A short description of data set [9]: Selectivity index, ratio of IC50 for CHO cells to IC50 for chloroquine-sensitive synchronized trophozoite stage of Plasmodium falciparum NF54. The class given is toxicity. As to conditions: hamster; read-out: Ratio IC50.
In the next data set the test system is Plasmodium berghei. The experiment in a line: Antimalarial activity against chloroquine-sensitive Plasmodium berghei ANKA infected in C57BL/6 mouse assessed as supression of parasitemia at 30 mg/kg, po administered for 4 consecutive days starting at 2 hrs post infection by peter's test relative to control. Type of data set: functional. In a few lines:
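P. berghei ANKA passaged in C57BL/6 donor; test mice infected ip with 200 μL of 1 × 10⁷ parasitized erythrocytes in PBS. Oral dosing 30 mg/kg at 2 h post-infection, then daily D0–D3; PBS-dosed controls. Parasitemia read on D4 from Giemsa-stained, methanol-fixed tail thin films; suppression relative to control.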

Data set [10] is described as follows: Half life in BALB/c mouse liver microsomes at 1 uM in presence of NADPH by LC-MS/MS analysis. The class given is ADME, microsome. The procedure, abridged: (§1)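 Compound at 1 μM with 0.35 mg/ml male BALB/c mouse liver microsomes, 1 mM NADPH, 100 mM phosphate pH 7.4, 37 °C, 30 min; triplicate. Stopped by ice-cold acetonitrile with carbamazepine internal standard; parent loss by LC-MS/MS (ESI positive, MRM) as % remaining; scan data screened for putative metabolite fragments.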
(In general: Liver microsomes are vesicles of endoplasmic reticulum, rich in cytochrome P450 enzymes.)

Data set [11] can be described thus: Intrinsic clearance in BALB/c mouse liver microsomes at 1 uM in presence of NADPH by LC-MS/MS analysis. Type of data set: ADME, microsome. As to conditions: read-out: CLH. In a few lines:
as §1

The nature of data set [12]: Metabolic stability in BALB/c mouse liver microsomes assessed as parent compound remaining at 1 uM after 30 mins in presence of NADPH by LC-MS/MS analysis. Type of data set: ADME, microsome. As to conditions: read-out: Stability. In a few lines:
as §1

In data set [13] the test system is Plasmodium falciparum. Put plainly: Increase in hemoglobin levels in chloroquine-sensitive synchronized ring stage of Plasmodium falciparum NF54 after 32 hrs by flow cytometric analysis. Type of data set: functional. In a few lines:
(§2)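 Sorbitol-synchronized (5%) ring-stage cultures exposed to compound at multiples of IC50 for 32 h; trophozoites freed with 0.05% saponin, PBS-washed, counted by hemocytometer and flow cytometry. Hypotonic lysis/sonication, then sequential SDS/pyridine fractionation into hemoglobin, free heme and hemozoin (SDS/NaOH) fractions; each measured by UV-vis as Fe(III) heme-pyridine complex.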
A general note: A flow cytometer gives signals particle by particle.

Data set [14] relates to Plasmodium falciparum. The experiment in a line: Increase in free heme levels in chloroquine-sensitive synchronized ring stage of Plasmodium falciparum NF54 after 32 hrs by flow cytometric analysis. The class given is functional. The procedure, abridged:
as §2

Data set [15] concerns Plasmodium falciparum. The experiment in a line: Decrease in hemozoine formation in chloroquine-sensitive synchronized ring stage of Plasmodium falciparum NF54 after 32 hrs by flow cytometric analysis. Type of data set: functional. In a few lines:
as §2

A short description of data set [16]: Inhibition of beta hematin formation by detergent based assay. The procedure, abridged: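 β-hematin formation from hematin in 1 M acetate buffer pH 4.9 with NP40 detergent, compound serially diluted from 20 mM DMSO stock; ~5 h at 37 °C. Free heme complexed with pyridine/acetone/HEPES pH 7.4 solution, absorbance at 405 nm; IC50 from dose-response curves.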

For data set [17], the system named is Liver. The experiment in a line: Drug metabolism in BALB/c mouse liver microsomes assessed as N-dealkylation on tertiary amine at 1 uM in presence of NADPH by mass spectrometric analysis. The class given is ADME, microsome. In a few lines:
as §1

Data set [18] relates to Liver. The experiment in a line: Drug metabolism in BALB/c mouse liver microsomes assessed as oxidation of quinoline core or pyridyl ring at 1 uM in presence of NADPH by mass spectrometric analysis. The class given is ADME, microsome. The procedure, abridged:
as §1

Data set [19] relates to Liver. The experiment in a line: Drug metabolism in BALB/c mouse liver microsomes assessed as N-dealkylation with oxidative deamination at 1 uM in presence of NADPH by mass spectrometric analysis. Type of data set: ADME, microsome. The procedure, abridged:
as §1

The subject of data set [20] is Liver. Put plainly: Drug metabolism in BALB/c mouse liver microsomes assessed as aldehyde reduction at 1 uM in presence of NADPH by mass spectrometric analysis. Type of data set: ADME, microsome. The procedure, abridged: as §1
The subject of data set [21] is Liver. The experiment in a line: Drug metabolism in BALB/c mouse liver microsomes assessed as oxidation of aldehyde to carboxylic acid at 1 uM in presence of NADPH by mass spectrometric analysis. The class given is ADME, microsome. In a few lines:
as §1

For data set [22], the target named is Voltage-gated inwardly rectifying potassium channel KCNH2 (Homo sapiens, UniProt Q12809). Put plainly: Inhibition of human ERG expressed in CHO cells by automated patch clamp method. The class given is cell-based.
Voltage-gated inwardly rectifying potassium channel KCNH2, sequence (Q12809 whole entry): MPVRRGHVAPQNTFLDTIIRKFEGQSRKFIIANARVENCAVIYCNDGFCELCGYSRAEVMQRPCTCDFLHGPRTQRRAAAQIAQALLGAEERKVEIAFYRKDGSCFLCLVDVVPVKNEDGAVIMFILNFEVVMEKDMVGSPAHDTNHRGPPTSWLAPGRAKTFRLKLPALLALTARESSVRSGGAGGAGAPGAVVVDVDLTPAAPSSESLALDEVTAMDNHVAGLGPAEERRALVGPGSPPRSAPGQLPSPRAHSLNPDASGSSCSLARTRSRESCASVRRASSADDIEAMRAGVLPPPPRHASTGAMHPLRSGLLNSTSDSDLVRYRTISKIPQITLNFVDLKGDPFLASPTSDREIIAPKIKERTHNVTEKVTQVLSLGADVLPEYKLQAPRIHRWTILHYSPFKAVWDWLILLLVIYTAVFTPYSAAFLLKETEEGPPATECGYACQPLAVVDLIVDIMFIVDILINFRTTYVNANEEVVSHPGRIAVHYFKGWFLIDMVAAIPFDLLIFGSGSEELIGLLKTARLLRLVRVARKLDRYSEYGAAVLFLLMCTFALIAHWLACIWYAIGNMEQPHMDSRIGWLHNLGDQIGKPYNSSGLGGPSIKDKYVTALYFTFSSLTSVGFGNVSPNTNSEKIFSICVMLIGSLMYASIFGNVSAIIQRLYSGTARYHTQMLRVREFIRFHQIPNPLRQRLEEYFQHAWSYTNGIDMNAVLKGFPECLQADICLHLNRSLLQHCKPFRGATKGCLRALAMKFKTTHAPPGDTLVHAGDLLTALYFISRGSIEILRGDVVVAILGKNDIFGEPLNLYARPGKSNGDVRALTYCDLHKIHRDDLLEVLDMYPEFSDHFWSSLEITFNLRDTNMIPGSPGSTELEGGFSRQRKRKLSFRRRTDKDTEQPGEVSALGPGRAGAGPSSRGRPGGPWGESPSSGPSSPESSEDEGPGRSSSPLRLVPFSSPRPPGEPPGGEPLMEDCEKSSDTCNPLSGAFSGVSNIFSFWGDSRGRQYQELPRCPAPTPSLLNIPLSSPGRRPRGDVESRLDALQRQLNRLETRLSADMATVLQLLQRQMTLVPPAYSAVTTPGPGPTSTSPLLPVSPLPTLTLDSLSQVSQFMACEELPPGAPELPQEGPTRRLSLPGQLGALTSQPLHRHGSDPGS

In general, logD refers to lipophilicity at a set pH, counting ionised and neutral species. A high value points to a more lipophilic compound. Broadly, the IC50 is the concentration at which inhibition is half-maximal. Usually half-life stands for how long it takes for the measured level to halve. Take `CN(Cc1ccccn1)Cc1ccccc1CNc1ccnc2cc(Cl)ccc12`: the “Ratio IC50” value in the data set on Plasmodium falciparum [1] is given as 2.5; in the data set with Plasmodium falciparum [8] it was 3.4. For the same molecule, the solubility kinetic at 2 h in data set [2] was 165 µM (≈ 66.4 µg/mL). The logD at 4 h in [3] was 0.9. The logD in data set [4] is 3.79. Further, the IC50 in the data set with Plasmodium falciparum [5] stood at 54.4 nM; in the data set on Plasmodium falciparum [6], 137 nM; with Plasmodium falciparum [7] it was 184 nM; with CHO, 40200 nM; in data set [16], 17900 nM; in data set [22] it was 870 nM. For the same molecule, the selectivity ratio in data set [9] came out at 740. Moreover, the Activity in the data set with Plasmodium berghei was 82.4%; with Plasmodium falciparum [13], “Dose-dependent effect”; in the data set on Plasmodium falciparum [14], “Dose-dependent effect”; with Plasmodium falciparum [15] it was “Dose-dependent effect”. Besides, the half-life at 1 µM in [10] is 5.49 min. The CLint scaled at 1 µM in [11] stood at 1220 mL/min/kg. The remaining at 0.5 h, 1 µM in data set [12] turned out to be 2.32%. Also, the Drug metabolism entry in the data set with Liver [17], in the data set on Liver [18], in the data set with Liver [19], with Liver [20] and with Liver [21] was “Metabolite_Detected” each time.
As to `CN(Cc1ccccn1)Cc1ccccc1CNc1ccnc2cc(C#N)ccc12`, the “Ratio IC50” value worked out at 1.3 in the data set on Plasmodium falciparum [1] and 2.4 with Plasmodium falciparum [8]. The solubility kinetic at 2 h in data set [2] is 172 µM (≈ 67.8 µg/mL). The molecule also yielded a logD at 4 h in data set [3] of 0.81. The molecule further showed a pH-dependent lipophilicity (logD) in data set [4] of 3.8. The IC50 with Plasmodium falciparum [5] came to 127 nM; in the data set with Plasmodium falciparum [6], 162 nM; in the data set on Plasmodium falciparum [7], 307 nM; in the data set with CHO it was 27600 nM; in data set [16], 16600 nM. Besides, the selectivity ratio in data set [9] stood at 218. The Activity in the data set with Plasmodium berghei was 47.1%; in the data set with Plasmodium falciparum [13], “Dose-dependent effect”; with Plasmodium falciparum [14], “Dose-dependent effect”; with Plasmodium falciparum [15], “Dose-dependent effect”. Also, the half-life at 1 µM in data set [10] came to 5.35 min. In addition, in data set [11], the CLint scaled at 1 µM came out at 1250 mL/min/kg. In addition, in data set [12], the remaining at 0.5 h, 1 µM was 2.08%. Also, the Drug metabolism result in the data set with Liver [17], with Liver [18], with Liver [19], in the data set with Liver [20] and in the data set on Liver [21] was “Metabolite_Detected” in each case.
